E-selectin induc = E-selectin induction on HUVECs. P16581. 260,000 compounds, 0.37% hits. activation, % at 7.58 µM. AID 686992. HUVEC E-selectin immunofluorescence imaging; normalized: neutral wells 0, TNF-alpha wells 100;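 active = mean E-selectin-positive cell signal at least 10% of the positive control, reached in at least 60% of replicates, without over 20% cell loss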
Target sequence (P16581 whole entry, looked up): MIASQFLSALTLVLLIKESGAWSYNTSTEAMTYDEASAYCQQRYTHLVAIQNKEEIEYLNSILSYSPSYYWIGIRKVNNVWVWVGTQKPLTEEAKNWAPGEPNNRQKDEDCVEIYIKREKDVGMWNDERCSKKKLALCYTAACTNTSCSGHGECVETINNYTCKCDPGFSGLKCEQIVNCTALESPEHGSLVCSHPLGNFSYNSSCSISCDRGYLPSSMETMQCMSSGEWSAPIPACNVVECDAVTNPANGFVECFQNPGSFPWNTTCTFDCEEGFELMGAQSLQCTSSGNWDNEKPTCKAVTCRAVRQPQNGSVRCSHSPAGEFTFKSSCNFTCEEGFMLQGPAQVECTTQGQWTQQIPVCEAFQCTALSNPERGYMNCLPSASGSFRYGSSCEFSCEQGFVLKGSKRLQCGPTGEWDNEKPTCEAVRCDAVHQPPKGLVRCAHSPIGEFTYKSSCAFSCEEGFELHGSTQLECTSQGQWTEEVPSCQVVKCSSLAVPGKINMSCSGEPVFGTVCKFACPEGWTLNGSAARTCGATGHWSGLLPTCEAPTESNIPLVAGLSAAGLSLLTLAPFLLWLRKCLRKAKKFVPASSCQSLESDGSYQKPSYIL
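Read-out: % PE-positive cells | Test system: HUVEC | Doses: One compound dose added by pin transfer | Buffer or medium: EGM-2 over gelatin coat | Signal: Immunofluorescence imaging | Benchmarks: TNF-alpha, DMSO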
DENV2 CPE rescue = protects cells from dengue virus 2 cytopathic effect; DENV2-infected cells, cytopathic effect rescue, plate reader; CPE inhibition, % at 9.99 µM; 350,000 compounds, 1.7% hits; AID 651640; in the data active = CPE inhibition above about 20%, passing the limit was not always enough; tested in BHK-21 cells;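 note: 0% = median of neutral control wells and 100% = median of positive control wells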
Statin myotox sup = suppressors of simvastatin-induced myotoxicity in C2C12 myotubes. rescue of ATP level, % at 7.49 µM. ATP luminescence, 48 h; scaled: DMSO 0, geranylgeraniol control 100. 330,000 compounds, 0.78% hits;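 active = mean ATP rescue above about 67%, or every replicate alone reaching that limit, limit read from the data, passing the limit was not always enough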;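 note: myotubes were challenged with 10 µM simvastatin during compound exposure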
Starred values were filed as active, the others as inactive. This is a sample that favours compounds with a hit; in the whole collection about 2.2% have one here.

`O=C(Nc1cccc(Cl)c1)N1[C@@H]2CNC[C@H]1C2c1ccc(/C=C/c2ccccc2)cc1` (some centres undefined) gave E-selectin induc 0 and DENV2 CPE rescue 11.
For COc1ccc(C(CCN2CCOCC2)c2c(OC)cc(OC)c3c(C)cc(=O)oc23)cc1 (centres undefined) the results were E-selectin induc 0, DENV2 CPE rescue 56* and Statin myotox sup 12.
`C[C@@H]1CN([C@H](C)CO)C(=O)c2cccc(NC(=O)Nc3ccccc3)c2O[C@@H]1CN(C)S(=O)(=O)c1ccc(Cl)cc1` gave E-selectin induc 2, DENV2 CPE rescue -15 and Statin myotox sup 44.
CC(/C=N/NC(=O)c1nn(C)c(C)c1Br)=C\c1ccccc1 was read as DENV2 CPE rescue 25* and Statin myotox sup 31.
For C[C@H]1CCCCO[C@@H](CN(C)C(=O)Nc2ccc3c(c2)OCO3)[C@@H](C)CN([C@@H](C)CO)C(=O)c2cc(NC(=O)NC3CCCCC3)ccc2O1 the results were E-selectin induc 0 and DENV2 CPE rescue 48*.
Screening COc1ccc(NC(=O)N2CCCCN3[C@H](CO)[C@H](c4ccc(C#CCC(C)C)cc4)[C@@H]3C2)cc1 returned E-selectin induc -1, DENV2 CPE rescue inconclusive and Statin myotox sup -2.
C[C@@H]1CN([C@@H](C)CO)C(=O)c2cc(C#CC3(O)CCCC3)cnc2O[C@@H]1CN(C)C(=O)Cc1cccnc1 was read as E-selectin induc 0, DENV2 CPE rescue -4 and Statin myotox sup -6.
For O=C(C[C@H]1CC[C@H]2[C@@H](COC[C@@H](O)CN2Cc2cccc(F)c2)O1)NCc1cccc(F)c1 the results were E-selectin induc 0, DENV2 CPE rescue 4 and Statin myotox sup 4.
For CN(C)C(CNC(=O)c1cccs1)c1cccnc1 (centres undefined) the results were E-selectin induc 8, DENV2 CPE rescue 17 and Statin myotox sup -3.
O=C(NCC[C@@H]1CC[C@@H](NC(=O)c2ccccc2F)[C@H](CO)O1)c1cnccn1 was read as E-selectin induc 0 and Statin myotox sup 0.
Screening COc1cccc(-c2ccc3c(c2)[C@@H]2[C@@H](CCN2S(=O)(=O)c2ccccc2C)[C@H](CO)N3C)c1 returned E-selectin induc 0, DENV2 CPE rescue 28* and Statin myotox sup -48.
c1ccc(CN2C3=NCCCN3c3ccccc32)cc1 was read as Statin myotox sup 79*.
C[C@H]1CCCCO[C@H](CN(C)S(=O)(=O)c2cn(C)cn2)[C@@H](C)CN([C@@H](C)CO)C(=O)c2cc(NC(=O)Nc3ccccc3)ccc2O1 was read as E-selectin induc 0 and DENV2 CPE rescue 1.
O=C(Cc1cn2ccsc2n1)NCc1ccccc1 was read as DENV2 CPE rescue 3 and Statin myotox sup 10.
C[C@@H]1CN([C@H](C)CO)S(=O)(=O)c2ccc(C3=CCCCC3)cc2O[C@@H]1CN(C)Cc1cccc(C(=O)O)c1 was read as E-selectin induc 0, DENV2 CPE rescue 12 and Statin myotox sup -1.
For CN1C(=O)c2cc(NC(=O)Nc3ccccc3F)ccc2OC[C@H]2O[C@@H](CC(=O)NCc3ccc(-c4ccccc4)cc3)CC[C@H]21 the results were E-selectin induc 0, DENV2 CPE rescue 48* and Statin myotox sup 21.
For C[C@H](CO)N1C[C@H](C)[C@@H](CN(C)C(=O)Nc2ccc3c(c2)OCO3)Oc2ccc(NC(=O)Cc3cn(C)c4ccccc34)cc2CC1=O the results were E-selectin induc 5, DENV2 CPE rescue -14 and Statin myotox sup 19.
For C[C@@H]1CN([C@H](C)CO)C(=O)Cc2cc(NC(=O)Nc3cccc4ccccc34)ccc2O[C@H]1CN(C)Cc1ccccc1 the results were E-selectin induc 1, DENV2 CPE rescue 12 and Statin myotox sup 73*.
Screening CCC(=O)N1[C@@H]2Cn3c(ccc(/C=C/c4ccccc4)c3=O)[C@H]1[C@@H](C(=O)N(C)C)[C@@H]2CO returned E-selectin induc 0, DENV2 CPE rescue 1 and Statin myotox sup 20.
For CC(C)Oc1ccc(C(=O)NCc2ccco2)cc1 the results were Statin myotox sup 127*.
Screening CN1CCN(CC(C)(C)NS(=O)(=O)c2ccc(Cl)cc2)CC1 returned Statin myotox sup 7.
`COc1ccc(S(=O)(=O)Nc2ccc3c(c2)C(=O)N([C@@H](C)CO)C[C@@H](C)[C@@H](CN(C)Cc2ccc4c(c2)OCO4)OCCCC[C@@H](C)O3)cc1` gave E-selectin induc 0, DENV2 CPE rescue -4 and Statin myotox sup -131.
For COC(=O)[C@@H]1[C@@H](CO)[C@@H]2Cn3c(ccc(C4=CCCC4)c3=O)[C@@H]2N1C(=O)C1CCCC1 the results were E-selectin induc 0, DENV2 CPE rescue 2 and Statin myotox sup -18.
`O=C1CSC2=NC3(CO)Oc4ccccc4[C@H]([C@H]3CO)N12` gave DENV2 CPE rescue 27*.
Screening O=C(CCS(=O)(=O)c1ccccc1)Nc1ncc([N+](=O)[O-])s1 returned DENV2 CPE rescue 1 and Statin myotox sup 75*.
Screening C[C@@H]1CCCCO[C@@H](CN(C)C(=O)C2CCCCC2)[C@@H](C)CN([C@H](C)CO)C(=O)c2cc(NC(=O)Nc3ccccc3)ccc2O1 returned E-selectin induc 0 and DENV2 CPE rescue -10.
COc1cc(Br)c(-c2sc(Nc3ccccc3)n[n+]2-c2ccc(F)cc2)cc1OC was read as E-selectin induc 0, DENV2 CPE rescue 8 and Statin myotox sup 135*.
For Nc1cc(Oc2cccnc2)cc([N+](=O)[O-])c1 the results were E-selectin induc 2 and DENV2 CPE rescue -2.
CCC(=O)N(C)C[C@@H]1Oc2cc(C#CC3CCCCC3)ccc2S(=O)(=O)N([C@H](C)CO)C[C@@H]1C was read as E-selectin induc 0 and Statin myotox sup -13.
For OCCNCc1cccc(-c2ccccc2)c1O the results were E-selectin induc 0, DENV2 CPE rescue -2 and Statin myotox sup 100*.
`C[C@@H]1CN([C@H](C)CO)C(=O)c2cc(NS(=O)(=O)c3cn(C)cn3)ccc2O[C@@H](C)CCCCO[C@H]1CN(C)S(=O)(=O)c1cccs1` gave DENV2 CPE rescue 28*.
`COc1ccc(/C=N/NC(=O)c2nc(-c3ccccc3)n(-c3ccccc3)n2)cc1OC` gave DENV2 CPE rescue 38*.
COc1cccc(NC(=O)N2C[C@@H](O)COC[C@H]3O[C@@H](CC(=O)NC4CCCC4)CC[C@@H]32)c1 was read as E-selectin induc 0, DENV2 CPE rescue 4 and Statin myotox sup 6.
Screening C[C@@H]1CN([C@@H](C)CO)C(=O)c2cccc(NC(=O)C3CCOCC3)c2O[C@@H]1CN(C)S(=O)(=O)c1ccccc1 returned E-selectin induc -14, DENV2 CPE rescue -3 and Statin myotox sup -2.
CCCCN1C[C@H](Cc2ccccc2)[C@@H](CC(=O)Nc2ccc(OC)cc2)C1=O was read as E-selectin induc 1, DENV2 CPE rescue 3 and Statin myotox sup 21.
For N#Cc1ccc(-c2ccc([C@H]3[C@@H](CO)N4C(=O)CN(C(=O)C5CCCC5)C[C@H]34)cc2)cc1 the results were E-selectin induc 0 and DENV2 CPE rescue 20.
